Laboratory results reported in ChEMBL document CHEMBL3286364, “Ligand efficiency driven design of new inhibitors of Mycobacterium tuberculosis transcriptional repressor EthR using fragment growing, merging, and linking approaches” (J Med Chem, 2014).

Assays:
[1] = tested on: Mycobacterium tuberculosis; assay: Binding affinity to Mycobacterium tuberculosis EthR assessed as change in melting temperature at 20 uM by thermal shift assay
How it was run: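 Protein unfolding tracked with SYPRO Orange in a real-time PCR instrument. Ligand at 20 μM in EthR buffer (10 mM Tris/HCl, 300 mM NaCl, 0.1 mM EDTA, pH 7.5). Heated 37 to 85 °C at 0.04 °C/s, fluorescence read at Ex/Em 465/510 nm. ΔTm taken as the holo minus apo melting temperature.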

[2] = tested on: Mycobacterium tuberculosis; assay: Antimicrobial activity against Mycobacterium tuberculosis H37Rv expressing GFP infected in mouse RAW264.7 cells assessed as concentration required to potentiate 0.1 ug/ml […] to inhibit microbial growth by 50% by fluorescence assay; assay type: functional, organism-based
How it was run: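 RAW264.7 macrophages infected with H37Rv-GFP at MOI 1:1 for 2 h at 37 °C with shaking. Extracellular bacilli killed with amikacin (20 μM, 1 h). Infected cells added to compound serial dilutions (ten 2-fold) with ethionamide fixed at 0.1 μg/mL, 5 days at 37 °C, 5% CO2. SYTO 60 stained; confocal imaging gives percent infected cells and cell number. Two replicates averaged.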

[3] = Solubility in PBS at pH 7.4 after 24 hrs by LC-MS/MS analysis; assay type: physicochemical
How it was run: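 10 mM DMSO stock diluted 1:50 into PBS pH 7.4 or MeOH. Shaken 24 h at room temperature, centrifuged, filtered (0.45 μm), diluted tenfold in MeOH. Analysed by LC-MS/MS (SIM or MRM). Solubility from the PBS/MeOH ratio of mass signal areas.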

[4] = Inhibition of Mycobacterium tuberculosis EthR assessed as inhibition of EthR-DNA interaction after 3 mins by SPR assay
How it was run: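 106-bp biotinylated ethA/ethR intergenic DNA immobilised on a streptavidin chip (about 75 RU). An irrelevant 113-bp bla fragment in the reference channel; signal taken as the channel difference. Preincubated 5 min at 37 °C, injected at 20 μL/min for 3 min at 25 °C. Response read at end of injection; IC50 from dose-response.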

Row | SMILES | ΔTm [1] | EC50 [2] | solubility at 24 h [3] | IC50 [4]
1 | CC(C)CCNS(=O)(=O)c1ccc(I)cc1 | 1.9 °C | > 10 µM |  | 
2 | CC(C)CCNS(=O)(=O)c1ccc(-c2ccc(F)cc2)cc1 | 2.2 °C | > 10 µM |  | 
3 | Cc1nc(-c2ccc(S(=O)(=O)NCC(F)(F)F)cc2)cs1 | 6.3 °C | 7.9 µM |  | 
4 | Cc1nc(-c2ccc(C(=O)NCCC(F)(F)F)cc2)cs1 | 11.2 °C | 0.08 µM | 14.7 µg/mL | 400 nM
5 | CC(=O)Nc1ccc(-c2ccc(S(=O)(=O)NCCC(C)C)cc2)cc1 | 2 °C | > 10 µM |  | 
6 | CCCS(=O)(=O)NCc1nc(-c2ccc(C(=O)NCCC(F)(F)F)cc2)cs1 | 6.6 °C | 0.32 µM | 1.3 µg/mL | 560 nM
7 | Cc1nc(-c2ccc(S(=O)(=O)NCCC(C)C)cc2)cs1 | 6.1 °C | 5.7 µM | 6.6 µg/mL | 4900 nM
8 | Cc1nc(-c2ccc(S(=O)(=O)NCCCC(F)(F)F)cc2)cs1 | 6.6 °C | > 2.5 µM |  | 
9 | CCOC(=O)c1ccc(S(=O)(=O)NCCC(C)C)cc1 | 4.3 °C | 10 µM |  | 
10 | C#CCNS(=O)(=O)c1ccc(I)cc1 | 0.1 °C | > 10 µM | > 200 µM | 160000 nM
11 | COc1ccc(-c2ccc(S(=O)(=O)NCCC(C)C)cc2)cc1 | 3.7 °C | > 10 µM |  | 
12 | CC(C)CCNS(=O)(=O)c1ccc(N2CCCC2=O)cc1 | 0.6 °C | > 10 µM |  | 
13 | CC(C)CCNS(=O)(=O)c1ccc(-c2cnco2)cc1 | 1.2 °C | > 10 µM |  | 
14 | CCCCOc1ccc(S(=O)(=O)NCCC(C)C)cc1 | 3.6 °C | > 10 µM |  | 
15 | O=C(NCCC(F)(F)F)c1ccc(C#CCNS(=O)(=O)c2ccccc2)cc1 | 4.2 °C | 0.23 µM | 3 µg/mL | 3900 nM
16 | CC(C)CCNS(=O)(=O)c1ccc(-n2cccn2)cc1 | 1.9 °C | > 10 µM |  | 
17 | Cc1nc(-c2ccc(S(=O)(=O)NCCC(C)(C)C)cc2)cs1 | 2.3 °C | > 20 µM |  | 
18 | Cc1nc(-c2ccc(S(=O)(=O)NCCC(F)(F)F)cc2)cs1 | 8.5 °C | 0.29 µM | 14.5 µg/mL | 550 nM
19 | CC(C)CCNS(=O)(=O)c1ccc(CCC(C)C)cc1 | 3.2 °C | 6.3 µM |  | 
